# Active and inactive are the calls of the source.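 Rule for the calls, unless noted: active = inhibition at or above 50% at 10 µM; inactive = inhibition below 50%.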
# What was measured:
# [1] = inhibitors of TNFa-induced NFkB p65 translocation, primary screen, imaging, HUVEC, MLSMR starter and 10KST1 sets (AID 438;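 active = inhibition above 20% together with a positive visual image hit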;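 note: compound added about 3h40 before a 20 min TNFalpha stimulation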;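 for inhibition: signal is the nuclear over cytoplasmic p65 intensity ratio per well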); settings: HUVEC TNFa-induced p65 nuclear translocation; cell count: measured here: nuclei count (cytotoxicity indicator), at 2.08 µM; inhibition: at 2 µM, stronger effect = higher value, 0% TNFa-plus-vehicle, 100% no-TNFa wells
# [2] = inhibitors of mutant huntingtin aggregation, primary screen, imaging, exon1htt(103Q)mCFP cells, high-content imaging (AID 483;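 active = visual image review flags a hit and inhibition of aggregation exceeds 20%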;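 note: compound exposure lasted 3 days before fixation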;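 for nuclei count: percent of the per-plate median nuclei count of sample wells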); settings: exon1htt(103Q)mCFP cell line, aggregate imaging, at 2 µM; inhibition of aggregation: stronger effect = higher value; nuclei count: measured here: cell count, toxicity
# [3] = inhibitors of E-selectin induction by TNFa, primary screen, imaging, HUVEC, immunofluorescence, MLSMR starter and 10KST1 sets (AID 487;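 active = visually confirmed hit in the image check and inhibition above 20%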;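 for inhibition: signal is fraction of cell area covered by stained E-selectin grains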;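 for nuclei count: 100% = median nuclei count of all wells on the same plate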); settings: HUVEC TNFalpha-induced E-selectin immunofluorescence imaging, at 2 µM; inhibition: stronger effect = higher value; nuclei count: measured here: cell number, toxicity
# [4] = molecular target: Voltage-gated potassium channel subunit beta-2 (Rattus norvegicus) (UniProt P62483); test: KvBeta enzyme negative modulators, primary screen, biochemical, NADPH fluorescence (AID 622;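 active = fluorescence slope higher than the sample average by over 3 SD, cut at about -0.22 in these data, passing the limit was not always enough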;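 note: slope of raw intensity against log time taken from 70 to 1610 s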); settings: recombinant KvBeta, 4-cyanobenzaldehyde reduction, at 10 µM, stronger effect = higher value
# [5] = molecular target: Voltage-gated potassium channel subunit beta-2 (Rattus norvegicus) (UniProt P62483); test: KvBeta positive modulators, primary screen, biochemical, NADPH fluorescence (AID 623;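 active = NADPH fluorescence slope more negative than the mean of all samples by about 3 SD, 99.7% confidence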;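 note: fluorescence intensity change per second fitted from 20 to 320 s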); settings: Recombinant KvBeta, NADPH fluorescence decrease slope, 10 min; at 10 µM; stronger effect = lower value
# [6] = molecular target: Muscarinic acetylcholine receptor M4 (Homo sapiens) (UniProt P08173); test: compounds altering M4/GIRK thallium flux, either direction, primary screen, M4 allosteric agonist project, cell-based, HEK293 M4/GIRK, BTC-AM (AID 625;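 active = fluorescence slope after compound addition differing from the mean of all tested samples at 99.7% confidence, mostly higher but some lower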;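 note: thallium influx through GIRK channels coupled to M4 in HEK293 cells with BTC-AM dye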); settings: at 10 µM, actives lie on both sides
# Outline: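 Material: HEK293 cells with M4 receptor and GIRK channels; Times: cells overnight at 37 °C, BTC-AM loading 1 h, reads 2 min total; Technique: kinetic BTC-AM fluorescence sampled at 1 Hz, 10 s pre-addition baseline; Read-out basis: slope over 15–24 s of trace normalized to starting intensity; Controls: carbachol positive, DMSO negative.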
# [7] = inhibitors of Sendai virus-induced IRF3 signaling, primary screen, TLR/RLR signaling modifier project, cell-based, Sendai virus stimulus, luciferase, 10K MLSCN set (AID 602276); settings: HEK293 RL24 IRF3 luciferase reporter, at 10 µM, stronger effect = higher value;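 note: firefly luciferase from ISG56 promoter only with Renilla not read in this screen; 0% = Sendai virus plus DMSO and 100% = medium plus DMSO without virus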
# [8] = inhibitors of poly I:C-induced TLR3 signaling, primary screen, cell-based, poly I:C stimulus, luciferase, 10K MLSCN set (AID 602277;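 active = inhibition of the reporter signal at or above 50%; inactive = inhibition below 50%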); settings: HEK293-TLR3 RL24 IRF3 luciferase reporter, at 10 µM, stronger effect = higher value
# Voltage-gated potassium channel subunit beta-2 (Rattus norvegicus), sequence (P62483 whole entry, looked up): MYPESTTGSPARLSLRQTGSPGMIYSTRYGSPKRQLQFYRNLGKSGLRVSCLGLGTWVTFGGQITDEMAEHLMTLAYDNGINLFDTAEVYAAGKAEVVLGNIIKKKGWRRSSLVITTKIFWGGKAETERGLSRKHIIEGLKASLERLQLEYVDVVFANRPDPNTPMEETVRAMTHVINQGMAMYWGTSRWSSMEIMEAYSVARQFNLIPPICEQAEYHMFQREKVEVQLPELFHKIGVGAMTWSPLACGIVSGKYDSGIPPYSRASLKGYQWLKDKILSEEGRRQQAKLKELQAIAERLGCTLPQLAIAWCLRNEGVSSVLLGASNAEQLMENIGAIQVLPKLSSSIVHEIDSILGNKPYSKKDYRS
# Muscarinic acetylcholine receptor M4 (Homo sapiens), sequence (P08173 whole entry, looked up): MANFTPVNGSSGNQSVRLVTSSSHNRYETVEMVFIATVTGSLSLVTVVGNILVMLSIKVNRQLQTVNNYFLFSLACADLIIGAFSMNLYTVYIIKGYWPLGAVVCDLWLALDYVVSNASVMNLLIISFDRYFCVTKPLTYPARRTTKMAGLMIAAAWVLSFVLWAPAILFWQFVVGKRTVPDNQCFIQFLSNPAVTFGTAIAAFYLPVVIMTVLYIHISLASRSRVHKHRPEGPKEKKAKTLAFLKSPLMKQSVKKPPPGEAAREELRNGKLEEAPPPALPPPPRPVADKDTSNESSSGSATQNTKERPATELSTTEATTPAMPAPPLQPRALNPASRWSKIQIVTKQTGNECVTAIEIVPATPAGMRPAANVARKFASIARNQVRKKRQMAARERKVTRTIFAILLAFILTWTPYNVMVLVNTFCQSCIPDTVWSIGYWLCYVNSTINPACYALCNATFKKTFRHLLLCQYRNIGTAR
Compound,cell count [1],inhibition [1],inhibition of aggregation [2],nuclei count [2] [%],inhibition [3],nuclei count [3] [%],fluorescence slope [4],NADPH fluorescence slope [5],fluorescence slope [6],inhibition [7],inhibition [8]
CCOC(=O)C1CCN(C(=O)CSc2cc(=O)n(CC)c3ccccc23)CC1,378,2.2% (inactive),-0.2% (inactive),110,-26.1% (inactive),111,-0.629 (inactive),6.5e-05 (inactive),0.00567 (inactive),-0.518% (inactive),38.8% (inactive)
COc1ccc(C)cc1NC(=O)CNC(=O)Cn1ccc2ccccc2c1=O,730,-14.1% (inactive),-10.4% (inactive),108,21.2% (inactive),96.3,-0.461 (inactive),-2.5e-05 (inactive),0.0048 (inactive),25.5% (inactive),20.3% (inactive)
O=C(Nc1ccccc1C(=O)N1CCOCC1)c1ccncc1,389,0.7% (inactive),5.4% (inactive),107,-97.8% (inactive),105,-0.579 (inactive),-3.8e-05 (inactive),0.00647 (inactive),5.72% (inactive),17.1% (inactive)
CC1(C)CC(=O)C=C(Nc2ccc(F)cc2)C1,454,10.9% (inactive),3.9% (inactive),99.5,-20% (inactive),109,-0.607 (inactive),3.1e-05 (inactive),0.00469 (inactive),-2.98% (inactive),13.6% (inactive)
CCCCNS(=O)(=O)c1ccc(OC)c2ncccc12,568,4.1% (inactive),16.3% (inactive),115,-1.9% (inactive),93,-0.337 (inactive),-4.1e-05 (inactive),0.00627 (inactive),-12.5% (inactive),-11.5% (inactive)
Cc1csc2nc(CSc3nc4ccccc4o3)c(Br)n12,573,-14.8% (inactive),-9.5% (inactive),98.3,-1.4% (inactive),125,-0.536 (inactive),0.000171 (inactive),0.00576 (inactive),-40% (inactive),-122% (inactive)
CCC(=O)Nc1ccc(NC(=O)CSc2nnnn2C(C)C)cc1,667,-8.1% (inactive),-6% (inactive),74.9,-74.4% (inactive),129,-0.461 (inactive),-4.3e-05 (inactive),0.00465 (inactive),14.9% (inactive),16.2% (inactive)
COC(=O)COc1nc(C)c(Br)c(OC)n1,367,2.4% (inactive),-14% (inactive),96.9,-89.5% (inactive),110,-0.615 (inactive),-1.6e-05 (inactive),0.00344 (inactive),15.8% (inactive),17.1% (inactive)
C/C(=C(\C#N)C(=O)NCCCN1CCOCC1)N(C)C,475,-11.2% (inactive),20.1% (inactive),75.2,-96.7% (inactive),115,-0.581 (inactive),-1.9e-05 (inactive),0.0035 (inactive),1.58% (inactive),-2.64% (inactive)
COc1ccccc1-n1cnc(N)c1C(C)=O,675,-9.1% (inactive),-12.9% (inactive),105,-12.3% (inactive),110,-0.586 (inactive),-5.1e-05 (inactive),0.00353 (inactive),6.44% (inactive),5.79% (inactive)
CCOc1ccccc1C(=O)NCCC(=O)O,326,-5.1% (inactive),-42.8% (inactive),91.6,16% (inactive),118,-0.505 (inactive),-0.00026 (inactive),0.00473 (inactive),-1.19% (inactive),-5.47% (inactive)
O=S(=O)(NCCc1ccncc1)c1cc(Br)ccc1F,231,1.9% (inactive),-9.7% (inactive),106,-46.9% (inactive),110,-0.626 (inactive),-1.6e-05 (inactive),0.00792 (inactive),24.5% (inactive),16.5% (inactive)
COc1ccccc1N1CCN(c2nc3ccccc3nc2C(C#N)C(=O)OC(C)C)CC1 (stereo not given),518,1% (inactive),-12.2% (inactive),119,-72.9% (inactive),191,-0.523 (inactive),-0.000323 (inactive),0.00467 (inactive),-13.1% (inactive),-6.25% (inactive)
CC(=O)Nc1ccc(S(=O)(=O)N2CCN(C(C)CCc3ccccc3)CC2)cc1 (stereo not given),440,0% (inactive),2.6% (inactive),69.7,1.2% (inactive),96.1,-0.538 (inactive),-6.4e-05 (inactive),0.00422 (inactive),7.51% (inactive),20.1% (inactive)
C[C@H](NC(=O)OC(C)(C)C)C(=O)NCC1CCC(C(=O)O)CC1 (stereo not given in full),376,-1.1% (inactive),4% (inactive),103,-23.6% (inactive),101,-0.536 (inactive),1.9e-05 (inactive),0.00501 (inactive),16.6% (inactive),21.3% (inactive)

# — PubChem BioAssay
